Test results from ChEMBL document CHEMBL4406921, “Discovery of Axelopran (TD-1211): A Peripherally Restricted μ-Opioid Receptor Antagonist” (ACS Med Chem Lett, 2019).

What was measured:
Mu-type opioid receptor [1] = target: T1, Mu-type opioid receptor (Homo sapiens, UniProt P35372); test: Displacement of [3H]-DPN from recombinant human mu opioid receptor expressed in CHO-K1 cell membranes by radioligand binding assay
Summary of the method: (§1)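 Membranes from CHO-K1 cells stably transfected with human recombinant μ or δ receptor, or guinea pig κ receptor; competition with [3H]-DPN radioligand; affinity reported as pKi.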

[2] = target: Delta-type opioid receptor (Homo sapiens, UniProt P41143); test: Displacement of [3H]-DPN from recombinant human delta opioid receptor expressed in CHO-K1 cell membranes by radioligand binding assay; summary of the method: as §1
[3] = target: Kappa-type opioid receptor (Cavia porcellus, UniProt P41144); test: Displacement of [3H]-DPN from guinea pig kappa opioid receptor expressed in CHO-K1 cell membranes by radioligand binding assay; summary of the method: as §1
Mu-type opioid receptor [4] = target: T1, Mu-type opioid receptor; test: Antagonist activity at human recombinant mu opioid receptor expressed in CHO-K1 cell membranes assessed as intrinsic activity at 10 pM to 20 uM incubated for 30 mins in presence of Eu-GTP by DELFIA GTP binding assay relative to DAMGO
[5] = Half life in rat liver microsomes at 3 uM; type: ADME, Microsome
[6] = Half life in dog liver microsomes at 3 uM; type: ADME, Canis lupus familiaris, Microsome
[7] = Half life in human liver microsomes at 3 uM; type: ADME, Microsome
[8] = Permeability coefficient, Kp in human Caco2 cells; type: ADME, cell-based; details: Caco-2, read-out: Kp
[9] = Cmax in Sprague-Dawley rat at 5 mg/kg, po administered via gavage; type: ADME, organism-based; set-up: dose 5 mg/kg, route oral; details: in vivo
[10] = AUC(0 to t) in Sprague-Dawley rat at 5 mg/kg, po administered via gavage; type: ADME, organism-based; details: in vivo
[11] = Half life in Sprague-Dawley rat at 5 mg/kg, po administered via gavage; type: ADME, organism-based; details: in vivo
[12] = Oral bioavailability in Sprague-Dawley rat at 5 mg/kg administered via gavage; type: ADME, organism-based; details: in vivo
Mus musculus [13] = test: Inhibition of morphine-induced delays in intestinal transit in po dosed ICR mouse administered via gavage pretreated with compound and 30 mins later injected with morphine followed 5 mins later by ingestion of test meal and measured after 60 mins; type: functional; details: for ED50: read-out: ID50 (the source's name)
Summary of the method: (§2)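 Mice dosed orally; reversal of morphine-induced delay in intestinal transit, delay in gastric emptying, or hot plate antinociception measured; dose-dependent responses fitted to give ID50 in mg/kg.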

Mus musculus [14] = test: Inhibition of morphine-induced delays in gastric emptying in po dosed ICR mouse administered via gavage pretreated with compound and 30 mins later injected with morphine followed 5 mins later by ingestion of test meal and measured after 60 mins; type: functional; details: for ED50: read-out: ID50 (the source's name); summary of the method: as §2
Mus musculus [15] = test: Inhibition of morphine-induced antinociceptive activity in po dosed ICR mouse administered via gavage pretreated with compound and 30 mins later injected with morphine and measured after 30 mins by hot plate test; type: functional; details: for ED50: read-out: ID50 (the source's name); summary of the method: as §2
Mus musculus [16] = species: Mus musculus; test: Peripheral selectivity index, ratio of ID50 for inhibition of morphine-induced antinociceptive activity in ICR mouse to ID50 for inhibition of morphine-induced delays in intestinal transit in ICR mouse; type: functional
Summary of the method: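 Mice were dosed orally with antagonist at several doses and challenged with morphine. ID50 values were taken from dose-dependent reversal of morphine-induced hot plate antinociception (CNS) and of morphine-induced delay in intestinal transit (peripheral). The index is the hot plate ID50 divided by the intestinal transit ID50.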

Mus musculus [17] = species: Mus musculus; test: Peripheral selectivity index, ratio of ID50 for inhibition of morphine-induced delays in gastric emptying in ICR mouse to ID50 for inhibition of morphine-induced delays in intestinal transit in ICR mouse; type: functional

Chain of Kappa-type opioid receptor (P41144 whole entry): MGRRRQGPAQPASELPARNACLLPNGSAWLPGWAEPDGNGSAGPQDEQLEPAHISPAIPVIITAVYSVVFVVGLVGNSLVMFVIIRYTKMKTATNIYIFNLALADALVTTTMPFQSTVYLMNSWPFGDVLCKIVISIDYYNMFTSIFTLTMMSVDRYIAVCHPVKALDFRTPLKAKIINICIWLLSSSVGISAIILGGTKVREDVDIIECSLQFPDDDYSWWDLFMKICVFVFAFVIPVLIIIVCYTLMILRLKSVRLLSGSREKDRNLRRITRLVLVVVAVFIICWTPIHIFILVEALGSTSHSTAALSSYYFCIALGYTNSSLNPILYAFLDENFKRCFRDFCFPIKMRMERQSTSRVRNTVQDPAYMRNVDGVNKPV
T1 sequence (P35372 whole entry): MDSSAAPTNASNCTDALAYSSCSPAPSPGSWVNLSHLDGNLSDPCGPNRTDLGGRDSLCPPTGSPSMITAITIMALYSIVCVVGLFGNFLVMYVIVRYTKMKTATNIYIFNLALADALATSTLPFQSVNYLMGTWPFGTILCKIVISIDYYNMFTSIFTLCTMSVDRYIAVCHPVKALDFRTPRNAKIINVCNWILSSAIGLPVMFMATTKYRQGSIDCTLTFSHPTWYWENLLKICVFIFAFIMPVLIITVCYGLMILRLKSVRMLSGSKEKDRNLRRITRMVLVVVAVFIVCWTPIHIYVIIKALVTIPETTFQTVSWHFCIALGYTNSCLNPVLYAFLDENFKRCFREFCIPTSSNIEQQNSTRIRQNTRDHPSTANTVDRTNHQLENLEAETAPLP
Chain of Delta-type opioid receptor (P41143 whole entry): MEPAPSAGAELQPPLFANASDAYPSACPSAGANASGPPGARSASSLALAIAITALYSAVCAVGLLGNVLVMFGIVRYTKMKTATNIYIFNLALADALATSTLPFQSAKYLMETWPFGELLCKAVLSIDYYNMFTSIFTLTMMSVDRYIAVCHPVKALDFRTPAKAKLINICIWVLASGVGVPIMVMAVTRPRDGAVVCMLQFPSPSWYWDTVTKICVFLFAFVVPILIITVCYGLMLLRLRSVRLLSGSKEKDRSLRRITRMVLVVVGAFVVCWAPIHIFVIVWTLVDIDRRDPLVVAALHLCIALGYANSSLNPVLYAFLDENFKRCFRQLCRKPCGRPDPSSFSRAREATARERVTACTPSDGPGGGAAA

| SMILES | Ki (Mu-type opioid receptor [1]) [nM] | Ki [2] [nM] | Ki [3] [nM] | Intrinsic activity (Mu-type opioid receptor [4]) [%] | half-life at 3 µM [5] [h] | half-life at 3 µM [6] [h] | half-life at 3 µM [7] [h] | Papp [8] [×10⁻⁶ cm/s] | Cmax [9] [ng/mL] | AUC(0-t) [10] [ng·h/mL] | half-life [11] [h] | bioavailability [12] [%] | ED50 (Mus musculus [13]) [mg/kg] | ED50 (Mus musculus [14]) [mg/kg] | ED50 (Mus musculus [15]) [mg/kg] | Selectivity Index (Mus musculus [16]) | Selectivity Index (Mus musculus [17]) | inhibition (Mus musculus [13]) | inhibition (Mus musculus [14]) | inhibition (Mus musculus [15]) |
| --- | --- | --- | --- | --- | --- | --- | --- | --- | --- | --- | --- | --- | --- | --- | --- | --- | --- | --- | --- | --- |
| C[C@H]1CN(C[C@H](Cc2ccccc2)C(=O)O)CC[C@@]1(C)c1cccc(O)c1 | 0.316 | 15.8 | 25.1 | -8 | > 1.5 | > 1.5 | > 1.5 | 5 | 710 | 1200 | 3.7 | 53 | 0.064 | 0.027 | 1.1 | 17 | 41 | – | – | – |
| O=C1CC[C@@]2(O)[C@H]3Cc4ccc(O)c5c4[C@@]2(CCN3CC2CC2)[C@H]1O5 [NALTREXONE] | – | – | – | – | – | – | – | 84 | – | – | – | – | 0.6 | 0.5 | 0.82 | – | – | – | – | – |
| NC(=O)c1cccc([C@H]2C[C@H]3CC[C@@H](C2)N3CCN(CC2CCCCC2)C(=O)Cc2nnn[nH]2)c1 | 0.398 | 3.16 | 1.58 | 0 | 1.5 | 1.5 | 1.5 | < 1 | – | – | – | – | – | – | – | – | – | – | – | – |
| CCC(CC)CN(CCCCCCN1[C@@H]2CC[C@H]1C[C@@H](c1cccc(C(N)=O)c1)C2)C(=O)CO | 1 | 25.1 | – | -2 | 0.433 | 0.15 | 0.15 | – | – | – | – | – | – | – | – | – | – | – | – | – |
| C[C@H]1CN(CCC(=O)O)CC[C@@]1(C)c1cccc(O)c1 | 631 | 3160 | – | 4 | > 1.5 | – | – | < 1 | – | – | – | – | – | – | – | – | – | – | – | – |
| CCC(CC)CN(CCCCCN1[C@@H]2CC[C@H]1C[C@@H](c1cccc(C(N)=O)c1)C2)C(=O)CO | 0.631 | 20 | – | 1 | 0.467 | 0.317 | 0.2 | – | – | – | – | – | – | – | – | – | – | – | – | – |
| CC(=O)N(CCN1[C@@H]2CC[C@H]1C[C@@H](c1cccc(C(N)=O)c1)C2)CC1CCCCC1 | 0.1 | 1.58 | 0.126 | -1 | 1.23 | 0.267 | 1.05 | – | – | – | – | – | – | – | – | – | – | – | – | – |
| NC(=O)c1cccc([C@H]2C[C@H]3CC[C@@H](C2)N3CCN(CCc2ccccc2)C(=O)CO)c1 | – | 20 | – | – | 0.567 | 1.02 | 1.5 | 16 | – | – | – | – | – | – | – | – | – | – | – | – |
| CCCCCCN(CCN1[C@@H]2CC[C@H]1C[C@@H](c1cccc(C(N)=O)c1)C2)C(=O)CO | 0.794 | 63.1 | 3.16 | -9 | 1.18 | 0.183 | 1.5 | 45 | – | – | – | – | – | – | – | – | – | – | – | – |
| NC(=O)c1cccc([C@H]2C[C@H]3CC[C@@H](C2)N3CCN(CC2CCOCC2)C(=O)CO)c1 | 12.6 | 200 | 6.31 | 0 | 1.5 | 1.5 | 1.5 | < 1 | – | – | – | – | – | – | – | – | – | – | – | – |
| CCC(CC)CN(CCN1[C@@H]2CC[C@H]1C[C@@H](c1cccc(C(N)=O)c1)C2)C(=O)CO | 0.158 | 12.6 | 0.126 | 9 | 1.5 | 1.25 | 1.5 | 32 | – | – | – | – | – | – | – | – | – | – | – | – |
| NC(=O)c1cccc([C@H]2C[C@H]3CC[C@@H](C2)N3CCN(CC2CCCCC2)C(=O)c2ccco2)c1 | 0.1 | 1.26 | 0.1 | 1 | 0.167 | 0.0333 | 0.283 | – | – | – | – | – | – | – | – | – | – | – | – | – |
| NC(=O)c1cccc([C@H]2C[C@H]3CC[C@@H](C2)N3CCN(CC2CCCCC2)C(=O)CO)c1 | 0.1 | 3.98 | 0.126 | -3 | 1.28 | 0.3 | 1.32 | 40 | 290 | 430 | 1.3 | 61 | 0.1 | 0.046 | 4.2 | 42 | 91 | Dose-dependent effect | Dose-dependent effect | Dose-dependent effect |
| NC(=O)c1cccc([C@H]2C[C@H]3CC[C@@H](C2)N3CCN(CC2CCC(F)(F)CC2)C(=O)CO)c1 | 0.126 | 12.6 | 0.251 | -5 | 1.5 | 1.5 | 1.5 | 14 | 390 | 1200 | 2 | 30 | 0.23 | 0.03 | 4.4 | 19 | 147 | Dose-dependent effect | Dose-dependent effect | Dose-dependent effect |
| NC(=O)c1cccc([C@H]2C[C@H]3CC[C@@H](C2)N3CCN(CC2CCC2)C(=O)CO)c1 | 1.58 | 31.6 | 0.631 | 13 | 1.5 | 1.5 | 1.5 | 14 | – | – | – | – | – | – | – | – | – | – | – | – |
| CN(C)S(=O)(=O)N(CCN1[C@@H]2CC[C@H]1C[C@@H](c1cccc(C(N)=O)c1)C2)CC1CCCCC1 | 0.2 | 2 | 0.2 | 0 | 0.133 | 0.0833 | 0.15 | – | – | – | – | – | – | – | – | – | – | – | – | – |
| NC(=O)c1cccc([C@H]2C[C@H]3CC[C@@H](C2)N3CCN(Cc2ccccc2)C(=O)CO)c1 | – | 5.01 | 0.2 | -3 | 1.42 | 1.5 | 1.5 | 21 | – | – | – | – | – | – | – | – | – | – | – | – |
| C[C@H]1CN(CCCc2ccccc2)CC[C@@]1(C)c1cccc(O)c1 | 0.1 | 1.26 | 0.794 | -21 | 0.1 | – | – | – | – | – | – | – | – | – | – | – | – | – | – | – |
| CCC(CC)CN(CCCN1[C@@H]2CC[C@H]1C[C@@H](c1cccc(C(N)=O)c1)C2)C(=O)CO | – | 3.16 | 0.2 | 3 | 1.48 | 1.5 | 1.5 | 20 | – | – | – | – | – | – | – | – | – | – | – | – |
| COC(=O)N(CCN1[C@@H]2CC[C@H]1C[C@@H](c1cccc(C(N)=O)c1)C2)CC1CCCCC1 | 0.126 | 2.51 | 0.2 | 7 | 0.0333 | 0.0333 | 0.117 | – | – | – | – | – | – | – | – | – | – | – | – | – |
| CS(=O)(=O)N(CCN1[C@@H]2CC[C@H]1C[C@@H](c1cccc(C(N)=O)c1)C2)CC1CCCCC1 | 0.251 | 7.94 | 0.794 | 1 | 0.217 | 0.0333 | 0.317 | – | – | – | – | – | – | – | – | – | – | – | – | – |
| CCC(CC)CN(CCCCN1[C@@H]2CC[C@H]1C[C@@H](c1cccc(C(N)=O)c1)C2)C(=O)CO | 0.631 | 20 | – | -1 | 1.5 | 1.5 | 0.35 | – | – | – | – | – | – | – | – | – | – | – | – | – |
| CC(C)NC(=O)N(CCN1[C@@H]2CC[C@H]1C[C@@H](c1cccc(C(N)=O)c1)C2)CC1CCCCC1 | 0.2 | 1.26 | 0.158 | 21 | 0.333 | 0.233 | – | 36 | – | – | – | – | – | – | – | – | – | – | – | – |
| NC(=O)c1cccc([C@H]2C[C@H]3CC[C@@H](C2)N3CCN(CC2CCCC2)C(=O)CO)c1 | 0.251 | 15.8 | 0.316 | 4 | 1.5 | 0.233 | 1.5 | 12 | – | – | – | – | – | – | – | – | – | – | – | – |
| CC(C)(C)C(=O)N(CCN1[C@@H]2CC[C@H]1C[C@@H](c1cccc(C(N)=O)c1)C2)CC1CCCCC1 | 0.126 | 2 | 0.158 | 3 | 0.2 | 0.0333 | 0.15 | – | – | – | – | – | – | – | – | – | – | – | – | – |
